Test results reported in ChEMBL document CHEMBL5126632, “Balancing Affinity, Selectivity, and Cytotoxicity of Hydrazone-Based G-Quadruplex Ligands for Activation of Interferon β Genes in Cancer Cells” (J Med Chem, 2022).
pEC50, pIC50, pKd: −log10 of the molar value.

Tests used:
Quadruplex DNA [1] = assay: Stabilization of human Tel26 G4 quadruplex DNA assessed as thermal stability by measuring difference in melting temperature t1/2 by circular dichroism spectroscopy; format: nucleic-acid assay
Quadruplex DNA [2] = assay: Stabilization of c-kit1 G4 quadruplex d(DNA AGGGAGGGCGCTGGGAGGAGGG) DNA (unknown origin) assessed as thermal stability by measuring difference in melting temperature t1/2 by circular dichroism spectroscopy (reference value: 54 +/- 0.5 degC); format: nucleic-acid assay
Quadruplex DNA [3] = assay: Stabilization of c-kit2 G4 quadruplex d(CGGGCGGGCGCTAGGGAGGGT) DNA (unknown origin) assessed as thermal stability by measuring difference in melting temperature t1/2 by circular dichroism spectroscopy (reference value: 61.5 +/- 0.5 degC); format: nucleic-acid assay
Quadruplex DNA [4] = assay: Stabilization of c-myc G4 quadruplex d(TTAGGGTTAGGGTTAGGGTTAGGGTT) DNA (unknown origin) assessed as thermal stability by measuring difference in melting temperature t1/2 by circular dichroism spectroscopy (reference value: 72 +/- 0.5 degC); format: nucleic-acid assay
[5] = Stabilization of d(CGC GAA TTC GCG TIT CGC GAA TTC GCG) DNA hairpin (unknown origin) assessed as thermal stability by measuring difference in melting temperature t1/2 by circular dichroism spectroscopy (reference value: 75.4 +/- 0.2 degC)
Summary of the method: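 CD melting of 15 μM annealed hairpin duplex in 5 mM K phosphate pH 7.0 with 20 mM KCl, with or without ligand at 2 molar equiv added to the folded DNA. The signal was followed at 252 nm from 20 to 100 °C at 1 °C/min, with T1/2 taken from a curve fit. ΔT1/2 is relative to DNA alone; duplicate runs, averaged.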

[6] = Stabilization of F-c-kit1-T (unknown origin) assessed as difference in melting temperature t1/2 in presence of d(CGC GAA TTC GCG TIT CGC GAA TTC GCG) DNA hairpin (unknown origin) measured at 1:15 G4 to hairpin DNA ratio by FRET assay
Summary of the method: (§1)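 FRET melting of 0.2 μM prefolded FAM/TAMRA dual-labelled c-kit1 G4 in 5 mM K phosphate pH 7.0 with 20 mM KCl. Ligand was added at 2 molar equiv, with unlabelled hairpin competitor at 3 or 10 μM final (15 or 50 equiv relative to G4). FAM emission was read at 520 nm (excitation 492 nm) while heating at 0.2 °C/min over 15–90 °C. ΔT1/2 is relative to no ligand; at least duplicate, averaged.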

[7] = Stabilization of F-c-kit1-T (unknown origin) assessed as difference in melting temperature t1/2 in presence of d(CGC GAA TTC GCG TIT CGC GAA TTC GCG) DNA hairpin (unknown origin) measured at 1:50 G4 to hairpin DNA ratio by FRET assay; summary of the method: as §1
Quadruplex DNA [8] = assay: Stabilization of F-c-kit1-T quadruplex DNA (unknown origin) by measuring difference in melting temperature t1/2 by FRET assay; format: nucleic-acid assay
Summary of the method: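 FRET melting of 0.2 μM prefolded FAM/TAMRA-labelled c-kit1 in 5 mM potassium phosphate pH 7.0 with 20 mM KCl, with ligand at 2 molar equiv. Unlabelled hairpin competitor added at 3 or 10 μM (15 or 50 equiv). FAM emission at 520 nm (excitation 492 nm) followed from 15 to 90 °C at 0.2 °C/min. ΔT1/2 versus no ligand. At least duplicate.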

Quadruplex DNA [9] = assay: Displacement of thiazole orange from c-kit1 G4 quadruplex d(DNA AGGGAGGGCGCTGGGAGGAGGG) DNA (unknown origin) assessed as relative affinity by fluorescent intercalator displacement assay; format: nucleic-acid assay
Summary of the method: (§2)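 G4 DNA at 0.25 μM with 0.5 μM thiazole orange in 5 mM potassium phosphate pH 7.0 containing 20 mM KCl (LiCl for c-myc), 20 °C. Ligand titrated from 0.5 to 20 molar equiv with 3 min equilibration per addition. Excitation 485 nm, emission 500–650 nm. %displacement = 100 − (F/F0×100); DC50 is the concentration displacing 50% TO. Duplicate titrations.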

Quadruplex DNA [10] = assay: Displacement of thiazole orange from c-kit2 G4 quadruplex d(CGGGCGGGCGCTAGGGAGGGT) DNA (unknown origin) assessed as relative affinity by fluorescent intercalator displacement assay; format: nucleic-acid assay; summary of the method: as §2
Quadruplex DNA [11] = assay: Displacement of thiazole orange from c-myc G4 quadruplex d(TTAGGGTTAGGGTTAGGGTTAGGGTT) DNA (unknown origin) assessed as relative affinity by fluorescent intercalator displacement assay; format: nucleic-acid assay; summary of the method: as §2
Quadruplex DNA [12] = assay: Binding affinity to c-kit1 G4 quadruplex d(DNA AGGGAGGGCGCTGGGAGGAGGG) DNA (unknown origin) assessed as dissociation constant by Microscale thermophoresis analysis; format: nucleic-acid assay
Summary of the method: (§3)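 MST with Cy5.5-labelled G4 oligonucleotide held at 20 nM, folded in 5 mM potassium phosphate pH 7.0 with 20 mM KCl plus 0.1% Tween. Ligand in 1:2 serial dilution mixed 1:1 with DNA, 20% DMSO final. Kd taken from binding curves.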

Quadruplex DNA [13] = assay: Binding affinity to c-kit2 G4 quadruplex d(CGGGCGGGCGCTAGGGAGGGT) DNA (unknown origin) assessed as dissociation constant by Microscale thermophoresis analysis; format: nucleic-acid assay; summary of the method: as §3
Quadruplex DNA [14] = assay: Binding affinity toc-myc G4 quadruplex d(TTAGGGTTAGGGTTAGGGTTAGGGTT) DNA (unknown origin) assessed as dissociation constant by Microscale thermophoresis analysis; format: nucleic-acid assay; summary of the method: as §3
[15] = Cytotoxicity against mouse MNMCA1 cells assessed as cell survival preincubated for 24 hrs with compound further incubated for 48 hrs in drug free medium by MTT assay; format: functional, cell-based
Summary of the method: (§4)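 Exponentially growing cells seeded and treated 24 h after seeding with increasing concentrations for 24 h. Cells then recovered 48 h in drug-free medium. MTT added for 1 h at 37 °C, formazan dissolved in DMSO, absorbance read at 540 nm. IC50 from linear regression. Means ± SEM of two independent experiments in triplicate.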

U2OS [16] = assay: Cytotoxicity against human U2OS cells assessed as cell survival preincubated for 24 hrs with compound further incubated for 48 hrs in drug free medium by MTT assay; format: functional, cell-based; summary of the method: as §4
Quadruplex DNA [17] = assay: Stabilization of G4 quadruplex DNA in human U2OS cells assessed as BG4 foci formation by measuring fold increase in G4 structure at 10 uM by immunofluorescence microscopy; format: cell-based
Summary of the method: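 U2OS cells on coverslips treated for […]. Fixed in methanol/acetic acid 3:1, permeabilized with 0.1% Triton X-100, blocked in 2% milk. Stained with 0.5 μg BG4 for 2 h, then anti-FLAG and Alexa Fluor 488 secondary. Signal quantified as fold over untreated.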

U2OS [18] = assay: Induction of DNA damage in human U2OS cells assessed as increase in gammaH2AX phosphorylation at S139 incubated for 24 hrs by immunofluorescence microscopy; format: functional, cell-based; conditions: read-out: IC50 (the source's name)
Summary of the method: (§5)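 U2OS cells treated 24 h. Fixed with 4% formaldehyde, permeabilized with 0.5% Triton X-100, blocked with 8% BSA, stained with anti-γH2AX (1:500) and Alexa Fluor 594 secondary, DAPI counterstain. Fluorescence microscopy signal quantified as fold over untreated.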

U2OS [19] = assay: Induction of DNA damage in human U2OS cells assessed as fold increase in gammaH2AX phosphorylation at […] by measuring fold change at 10 uM incubated for 24 hrs by immunofluorescence microscopy; format: functional; summary of the method: as §5
[20] = Genotoxicity in mouse MNMCA1 cells assessed as induction of micronuclei formation measured after 24 hrs by DAPI staining based analysis; format: toxicity, cell-based; conditions: mnmca1, 24 h

Compound	ΔTm (Quadruplex DNA [1]) [°C]	ΔTm (Quadruplex DNA [2]) [°C]	ΔTm (Quadruplex DNA [3]) [°C]	ΔTm (Quadruplex DNA [4]) [°C]	ΔTm [5] [°C]	ΔTm [6] [°C]	ΔTm [7] [°C]	ΔTm (Quadruplex DNA [8]) [°C]	pIC50 (Quadruplex DNA [9])	pIC50 (Quadruplex DNA [10])	pIC50 (Quadruplex DNA [11])	pKd (Quadruplex DNA [12])	pKd (Quadruplex DNA [13])	pKd (Quadruplex DNA [14])	pIC50 [15]	pIC50 (U2OS [16])	fold change (FC) (Quadruplex DNA [17])	pEC50 (U2OS [18])	fold change (FC) (U2OS [19])	fold change (FC) [20]
N=C(N)N/N=C/c1c(-c2ccccc2)nc2n1ccc1nc(-c3ccc(Cl)cc3)c(/C=N/NC(=N)N)n12	5	21.4	> 30	17.6	2.3															
Cc1ccc(-c2nc3n(ccc4nc(-c5ccccc5)c(/C=N/NC5=NCCN5)n43)c2/C=N/NC2=NCCN2)cc1	6.2	21.4	> 30	13.1	2.2															
Clc1ccc(-c2nc3n(ccc4nc(-c5ccccc5)c(/C=N/NC5=NCCN5)n43)c2/C=N/NC2=NCCN2)cc1	6.6	17.7	19.2	10.6	1.2	24.8	23.8	26.6	5.92	5.85	5.89	7.15	6.30	5.92						
Cc1ccc(-c2nc3ccn4c(/C=N/NC5=NCCN5)c(-c5ccccc5)nc4n3c2/C=N/NC2=NCCN2)cc1	5.3	15.2	> 30	9.1	1.1	21.4	20.2	22.4	5.89	5.92	5.89	6.92	6.89		4.54	3.97	2.4	4.00	1.45	0.4
Cc1ccc(-c2nc3n(ccc4nc(-c5ccc(C)cc5)c(/C=N/NC5=NCCN5)n43)c2/C=N/NC2=NCCN2)cc1	4.5	17.1	26.5	8.5	2.4															
N=C(N)N/N=C/c1c(-c2ccc(Cl)cc2)nc2n1ccc1nc(-c3ccccc3)c(/C=N/NC(=N)N)n12	8.3	20.1	> 30	14.3	2.6															
Cc1ccc(-c2nc3n(ccc4nc(-c5ccccc5)c(/C=N/NC(=N)N)n43)c2C=O)cc1	3.8	6.6	20.8	3.1	1.2															
Cc1ccc(-c2nc3n(ccc4nc(-c5ccc(C)cc5)c(/C=N/NC(=N)N)n43)c2C=O)cc1	2.1	6.1	16.2	4.6	2.3															
C(=N\NC1=NCCN1)/c1c(-c2ccsc2)nc2n1ccc1nc(-c3ccsc3)c(/C=N/NC3=NCCN3)n12	3.8	10.3	14.9	4.7	2															
